Assay results pooled from the literature.
Protocols differ between the studies behind these lines.
Target: Protein kinase C iota type (PRKCI, Homo sapiens, UniProt P41743)
Sequence (P41743 1-596, as in one of the studies): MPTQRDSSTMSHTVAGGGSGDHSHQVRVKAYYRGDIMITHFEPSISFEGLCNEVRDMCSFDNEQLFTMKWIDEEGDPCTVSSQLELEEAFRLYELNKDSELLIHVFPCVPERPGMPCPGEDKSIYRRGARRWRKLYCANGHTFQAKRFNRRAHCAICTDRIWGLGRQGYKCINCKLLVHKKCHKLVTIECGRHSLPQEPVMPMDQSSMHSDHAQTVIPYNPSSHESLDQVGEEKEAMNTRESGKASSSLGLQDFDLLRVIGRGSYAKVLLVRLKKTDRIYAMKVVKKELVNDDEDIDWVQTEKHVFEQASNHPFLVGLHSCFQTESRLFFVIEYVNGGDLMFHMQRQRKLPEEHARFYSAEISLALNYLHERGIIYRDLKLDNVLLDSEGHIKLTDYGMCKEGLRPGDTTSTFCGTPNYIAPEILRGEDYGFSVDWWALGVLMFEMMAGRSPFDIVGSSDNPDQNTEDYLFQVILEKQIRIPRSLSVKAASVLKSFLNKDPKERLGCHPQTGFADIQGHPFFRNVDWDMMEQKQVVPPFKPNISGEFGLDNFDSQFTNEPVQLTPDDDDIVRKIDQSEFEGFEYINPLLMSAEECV

| Compound | assay | setting | quantity | value |
| --- | --- | --- | --- | --- |
| Cn1cc(-c2cc(F)cc(N3CCn4c(cc5c4CCCC5)C3=O)c2CO)cc(Nc2ccc(N3CCN(C4COC4)CC3)cn2)c1=O | enzyme activity, inhibitor | 0.1 µM | inhibition | -3% |
| Cn1cncc1[C@](O)(COc1ccc(C#N)cc1-c1ccc(OC(F)(F)F)cc1)c1ccc(C#N)cc1 | cell-free assay, competition with immobilised ligand | 1 µM | remaining binding | 100% |
| COCc1c(-c2cc3cc(C)cc(OC)c3s2)c2c(N)ncnn2c1CN1CCNC(=O)C1 | cell-free assay, competition with immobilised ligand | 1 µM | inhibition | 80% |
| COc1ncccc1-c1cnn2ccc(N3CCN(C(=O)OC(C)C)CC3)nc12 | binding, competition with immobilised ligand | 1 µM | remaining binding | 90% |
| CC(C)(C)c1cc(C=C(C#N)C#N)cc(Br)c1O | enzyme activity, inhibitor | 0.5 µM | remaining activity | 100% |
| Cn1cc(-c2cccc(N3CCc4c(sc5c4CC(C)(C)C5)C3=O)c2CO)cc(Nc2ccncn2)c1=O | enzyme activity, inhibitor | 1 µM | inhibition | 6% |
| O=c1[nH]c2ccccc2n1C1CCN(Cc2ccc(-c3[nH]c4cc5ncnc5cc4nc3-c3ccccc3)cc2)CC1 | cell-free assay | 0.5 µM | remaining signal | 97% |
| COc1cc(Nc2ncc(F)c(Nc3ccc4c(n3)NC(=O)C(C)(C)O4)n2)cc(OC)c1OC | binding | 10 µM | inhibition | 35% |
